# The list is not random: actives were taken first. Their share in the collection is about 1.8%.
# M4 PAM – potentiates acetylcholine response at human M4 receptor; P08173; CHO-K1 hM4/Gqi5, Fluo-8 calcium fluorescence, ACh EC20; 0% = ACh EC20, 100% = maximal ACh; activation, % at 3 µM; 360,000 tested, 0.4% active;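 active = activation above its plate's cutoff, the mean activation of sample wells plus 3 SD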
# M5 antag – blocks acetylcholine activation of human M5 receptor; P08912; CHO-hM5 cells, Fluo-8 calcium fluorescence, ACh EC80; inhibition, % at 3 µM; 360,000 tested, 0.59% active;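 active = inhibition above a per-plate cutoff, the mean of that plate's test compounds plus 3 SD, cut at about 27% in these data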
# Target sequence (P08912 whole entry, looked up): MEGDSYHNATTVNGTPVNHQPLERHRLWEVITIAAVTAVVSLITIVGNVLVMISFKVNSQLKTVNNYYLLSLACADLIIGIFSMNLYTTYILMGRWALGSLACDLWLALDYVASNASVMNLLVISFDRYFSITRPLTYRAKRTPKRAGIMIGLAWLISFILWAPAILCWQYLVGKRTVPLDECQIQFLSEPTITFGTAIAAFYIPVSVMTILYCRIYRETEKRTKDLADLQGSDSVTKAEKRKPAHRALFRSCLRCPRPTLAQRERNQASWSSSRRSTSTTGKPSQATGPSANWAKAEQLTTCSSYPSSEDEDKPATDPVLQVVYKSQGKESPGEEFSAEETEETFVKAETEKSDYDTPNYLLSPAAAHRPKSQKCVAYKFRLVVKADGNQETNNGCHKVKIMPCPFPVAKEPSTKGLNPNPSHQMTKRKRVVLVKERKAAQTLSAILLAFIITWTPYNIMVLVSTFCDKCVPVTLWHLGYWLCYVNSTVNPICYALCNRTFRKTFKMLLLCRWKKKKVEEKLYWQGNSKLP
# M5 PAM – CHRM5 positive allosteric modulation; P08912; 360,000 tested, 0.3% active; AID 624038; activation, % at 3 µM; CHO-K1 hM5, Fluo-8 calcium, ACh EC20 PAM; 0% = ACh EC20, 100% = ACh EC100;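 active = activation above the run cutoff, the mean activation of all test compounds plus 3 SD, cut at about 18% in these data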
#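 Assay system – human M5 receptor in CHO-K1 cells · Read-out – % activation, ACh-normalized · Technique – Fluo-8 calcium fluorescence · Dosing – single-point, 3 µM nominal · Incubation – Fluo-8 loading 80 min at 37 °C plus 30 min room temperature · Repeats – singlicate, one well per test compound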
# M5 ag – CHRM5 agonism in calcium assay | P08912 | CHO-K1 hM5 cells, Fluo-8 calcium fluorescence; 0% DMSO wells, 100% maximal acetylcholine response | activation, % at 3 µM | 360,000 tested, 0.19% active | AID 624037;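 active = activation above the run's mean over test compounds plus 3 SD, cut at about 23% in these data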;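 note: signal is peak over basal fluorescence ratio across the kinetic read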
# CHRM4 agonist – CHRM4 agonism in calcium assay; activation, % at 3 µM; AID 624127; CHO-K1 hM4/Gqi5, Fluo-8 calcium fluorescence; vehicle 0%, full acetylcholine response 100%; 360,000 tested, 0.14% active; P08173;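 active = activation above the run mean over all test wells plus 3 SD, cut at about 32% in these data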;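 note: peak over basal fluorescence ratio per well then scaled between controls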
# M4 antag – antagonists of human muscarinic M4 receptor (CHRM4) | inhibition, % at 3 µM | CHO-hM4 cells, ACh EC80, Fluo-8 calcium fluorescence | P08173 | 360,000 tested, 0.73% active | AID 624125;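 active = inhibition above its plate's cutoff, the mean inhibition of sample wells plus 3 SD, cut at about 27% in these data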
# A number is an active result; . = inactive; ! = not active in a repeat.
SMILES,M4 PAM,M5 antag,M5 PAM,M5 ag,CHRM4 agonist,M4 antag
CCCCCC(=O)Nc1cc(S(=O)(=O)N2CCCCC2)ccc1N1CCOCC1,.,.,.,.,.,.
Cc1csc(SCC(=O)N(C)CC(=O)Nc2ccc(F)cc2)n1,.,.,.,.,.,.
CC(O)CNc1nc(Cl)c(C#N)s1 (stereo unspecified),.,.,.,.,.,.
COC(=O)C1=C(N)Oc2cc(C)[nH]c(=O)c2C1c1ccncc1 (stereo unspecified),.,.,20,.,.,.
COc1ccc(NC(=O)N(C)C[C@H]2Oc3c(NC(=O)Nc4ccc(C(F)(F)F)cc4)cccc3C(=O)N([C@H](C)CO)C[C@@H]2C)cc1,.,.,.,.,37,29
C=CCn1c(C)cc(C(=O)CSc2nnc3n(CCC)c(=O)c4ccccc4n23)c1C,.,.,.,.,.,.
CCCCCOc1ccc(Br)cc1/C(C)=N/NC1=NCCN1,.,.,.,.,.,.
COc1ccccc1/C=C1\SC(=S)N(C(C(=O)O)c2ccccc2)C1=O (stereo unspecified),.,.,.,.,.,.
O=C(NCc1ccccn1)c1ccc(OC2CCN(Cc3ccc(F)cc3F)CC2)cc1,.,.,.,.,.,.
Cc1ccc(C)c(NC(=O)C(NCC(C)(C)N2CCOCC2)c2ccccc2)c1 (stereo unspecified),.,.,.,.,.,75.5
Cc1cccn2c(CNCC3OCCc4ccccc43)c(C(=O)N3CCCCC3)nc12 (stereo unspecified),.,.,.,.,.,.
CCCS(=O)(=O)c1nc(S(=O)(=O)c2ccc(C)cc2)c(N2CCC3(CC2)OCCO3)s1,.,.,.,.,.,.
O=C([C@H]1O[C@@H](n2ccc(=O)[nH]c2=O)[C@H](O)[C@@H]1O)N1CCSC1,.,.,.,.,.,.
CCCCOc1ccc(Br)cc1/C(C)=N/NC1=NCCN1,.,.,.,.,.,34.8
O=C(CN1CCN(c2ccc([N+](=O)[O-])cc2)CC1)c1ccccc1,.,.,.,.,.,29
Cn1ccnc1SCC(=O)N1CCN(S(=O)(=O)c2ccccc2)CC1,.,.,.,.,.,.
O=C(Nc1ccc(F)cc1)Nc1cccnc1Cl,.,.,.,.,.,32.3
COC(=O)C1=C(C)NC(C)=C(C(=O)OC)C1c1ccc(NC(C)=O)cc1,.,.,.,43.9,.,.
Oc1cc2c(cc1O)[C@H]1c3ccc(O)c(O)c3OC[C@@]1(O)C2,.,.,.,.,.,.
O=C(COC(=O)c1cc(=O)[nH]c2ccc(Br)cc12)c1ccccc1,.,.,.,.,.,.
COc1ccccc1N1C(=O)c2ccc(C(=O)Nc3ccccc3O)cc2C1=O,.,33,.,.,.,30
COc1ccc(-c2nc(-c3cccc(C(F)(F)F)c3)no2)cc1OC,29.7,.,.,.,.,.
Cc1ccc(C)c(CNS(=O)(=O)c2c(C)[nH]c(C)c2C(=O)N2CCCCC2)c1,.,.,19,.,.,.
Cc1cc(C(=O)CSc2nc3ccc(Cl)cc3[nH]2)c(C)n1C,.,.,.,.,.,.
Cn1nc(C(F)(F)F)c(-c2cccc(C(F)(F)F)c2)c1NC(=O)Nc1ccc(F)cc1,.,34.3,.,.,.,.
SMILES,M4 PAM,M5 antag,M5 PAM,M5 ag,CHRM4 agonist,M4 antag
COc1cc(C(CCN2CCCC(C)C2)c2c(OC)cc(OC)c3c2OC(=O)CC3c2ccc(N(C)C)cc2)cc(OC)c1OC (stereo unspecified),.,.,22,.,.,.
c1ccc(CNc2c(-c3cccc(SC4CCCCC4)c3)nc3ccccn23)cc1,.,.,.,.,.,49!
CCOc1cc(/C=C2/SC(=S)N(Cc3ccccc3)C2=O)ccc1O,.,.,.,42.2,.,.
CN(Cc1ccccc1)C(=O)c1cnc(Cc2c[nH]c3ccccc23)c(I)c1,.,.,.,.,.,.
COc1ccc(-c2cn3cccnc3n2)cc1NC(=O)C1CC1,.,.,19,.,.,26
O=C(Cn1cnc2c(nnn2Cc2ccc(F)cc2)c1=O)Nc1ccc2c(c1)OCCO2,.,.,.,.,.,.
CCOC(=O)c1ccc(NC(=S)NN)cc1,20,.,.,.,.,.
CC(C)C[C@H]1CNC(=O)C(=O)N1C[C@@H]1CCCN1C[C@H](Cc1ccc(O)cc1)N1C[C@H](Cc2ccccc2)N(CC2CCCCC2)C(=O)C1=O,.,.,.,.,.,37
N#C/C(=C/c1ccncc1)c1nc2ccccc2s1,.,30,.,26,.,.
Cc1[nH]c2ccc3ncccc3c2c1C,.,.,.,.,.,.
COc1ccc(-c2csc(N(CCCN(C)C)C(=O)c3ccc(C)cc3)n2)cc1,49,.,.,.,.,49
CNC(=O)c1ccc(NC(=O)CC2SC(N3CCCC3)=NC2=O)cc1 (stereo unspecified),22.1,.,.,.,.,.
CCCc1nc2sc3c(c2c(=O)[nH]1)CCCC3,.,.,18.1,.,.,.
COc1ccc([C@H]2C(C#N)=C([S-])N[C@](C)(O)[C@@H]2[n+]2ccccc2)cc1,.,.,.,.,.,40.4
Cc1ccc2cc(CN(Cc3ccc4c(c3)OCO4)Cc3nnnn3Cc3ccco3)c(=O)[nH]c2c1C,23,.,.,.,.,.
COC(=O)[C@@H]1C[C@@H]2CC[C@@H](O)C[C@@H]2N1Cc1ccc(N2CCN(C)CC2)cc1,.,.,.,.,.,.
COc1ccc2[nH]c(=O)c(CN(Cc3cccs3)S(=O)(=O)c3c(C)ccc4nsnc34)cc2c1,.,.,.,.,.,32
COC(=O)NNC(=O)c1ccc(Cl)cc1Cl,.,.,.,.,.,.
O=C(OCc1nnc(-c2ccccc2)o1)C1CC(=O)N(CCc2ccccc2)C1 (stereo unspecified),25,.,.,.,.,.
CCOc1ccc(CNc2nc3ccccc3n2C)cc1,.,.,21,.,.,.
CCOc1ccc(/C=C2/SC(=S)N(C(C(=O)O)c3ccccc3)C2=O)cc1OCC (stereo unspecified),.,.,.,.,.,.
CCNC1=C(Cl)C(=O)c2ccccc2C1=O,.,.,.,.,.,.
Cc1cc(CN(C)C(=O)c2cc(COc3ccc4ncccc4c3)on2)on1,.,.,.,.,.,.
O=c1c(O)c(-c2cccs2)oc2ccccc12,.,.,.,.,.,.

# Compound activity deposited in PubChem by The Scripps Research Institute Molecular Screening Center.
